Runt-SMMHC FRET = inhibitors of RUNX1 Runt–CBFb-SMMHC binding, primary screen, biochemical, FRET, Cerulean-Runt, Venus-CBFb-SMMHC, uHTS. Runt-related transcription factor 1 (Homo sapiens) + Core-binding factor subunit beta …. Cerulean-Runt/Venus-CBFb-SMMHC FRET ratio 530/480, 1 h. 220,000 compounds, 0.74% hits. inhibition, % at 20 µM. AID 1434, 2008;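 active means mean inhibition across duplicate retests at 20 µM reaching about 50%, limit read from the data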;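 further: inhibitors lower the FRET ratio by blocking Runt binding to CBFb-SMMHC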
Runt-CBFb FRET = inhibitors of RUNX1 Runt–CBFb binding, primary screen, biochemical, FRET, Cerulean-Runt, Venus-CBFb, uHTS; Cerulean-Runt/Venus-CBFb FRET ratio 530/480, 1 h; Runt-related transcription factor 1 (Homo sapiens) + Core-binding factor subunit beta …; 220,000 compounds, 0.46% hits; inhibition, % at 20 µM;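 active means inhibition over about 50% at 20 µM in the single-dose screen, limit read from the data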
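Assay system: Cerulean-tagged RUNX1 Runt domain (FRET donor) fusion protein / Amount: 100 nM each of Venus-CBFb and Cerulean-Runt domain / Medium: Tris buffer pH 7.5 with salts and BSA / Also added: Venus-CBFb 100 nM / Schedule: 1 h complex formation plus 1 h compound treatment, room temperature / Signal: FRET fluorescence / Read-out: loss of energy transfer signal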
Hck Nef HTS = inhibitors of Nef-activated human Hck kinase, primary screen, biochemical, Z-Lyte FRET, 384-well, Hck-YEEI; Tyrosine-protein kinase HCK (Homo sapiens), P08631; Recombinant Hck-YEEI plus Nef, Z-Lyte FRET kinase assay; inhibition, % at 20 µM; 220,000 compounds, 0.68% hits;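 active means Hck-Nef kinase inhibition above about 50%, limit read from the data; inactive means inhibition below that limit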
Target sequence (P08631 whole entry, looked up): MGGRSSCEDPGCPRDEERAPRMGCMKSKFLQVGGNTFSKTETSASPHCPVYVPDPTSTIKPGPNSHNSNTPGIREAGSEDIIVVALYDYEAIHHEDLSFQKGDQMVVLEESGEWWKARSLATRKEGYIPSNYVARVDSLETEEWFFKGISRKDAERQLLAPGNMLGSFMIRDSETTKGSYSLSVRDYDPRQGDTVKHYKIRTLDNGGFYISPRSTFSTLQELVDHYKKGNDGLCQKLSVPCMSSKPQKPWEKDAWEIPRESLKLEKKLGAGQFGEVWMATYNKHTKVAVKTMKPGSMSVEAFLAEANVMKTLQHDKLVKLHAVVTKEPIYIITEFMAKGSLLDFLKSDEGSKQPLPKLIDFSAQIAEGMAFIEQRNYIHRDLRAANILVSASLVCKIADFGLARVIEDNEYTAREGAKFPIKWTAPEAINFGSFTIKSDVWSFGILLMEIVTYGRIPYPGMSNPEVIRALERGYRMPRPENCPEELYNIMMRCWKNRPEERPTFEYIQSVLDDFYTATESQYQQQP
TbHK1 inh = Trypanosoma brucei hexokinase 1 inhibitors, primary screen, biochemical, G6PDH-coupled NADH absorbance, MLSCN library. 220,000 compounds, 0.11% hits. recombinant TbHK1, G6PDH-coupled NADH A340. inhibition, % at 10 µM. hexokinase 1 [Trypanosoma brucei];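 active means inhibition of 50% or more in the single-dose primary screen; inactive means inhibition below 50%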
RanGTP-Imp inh = inhibitors of RanGTP-importin-beta interaction, primary screen, biochemical, FRET, CFP-Ran, YFP-importin-beta, homogeneous; Ran GTPase (GTP-bound) - importin-beta complex; cell-free CFP-Ran/YFP-importin-beta FRET ratio; 300,000 compounds, 1.1% hits; inhibition, % (concentration not given with the values);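 active means more than half of the replicate wells show a fall in the fluorescence ratio signal beyond about 16%, limit read from the data, passing the limit was not always enough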
A number is an active result; – = inactive; ? = inconclusive; · = no result given. Hits are enriched below; roughly 1.9% of the tested compounds scored in any of these assays.

SMILES	Runt-SMMHC FRET	Runt-CBFb FRET	Hck Nef HTS	TbHK1 inh	RanGTP-Imp inh
CCOC(=O)c1nn(-c2cccc(Cl)c2)c(C)c1C(C)=O	–	–	–	–	–
O=C(Nc1cnn(Cc2ccccc2)c1)c1cc2nc(-c3ccco3)cc(C(F)(F)F)n2n1	–	–	–	–	17
Nc1c(C(=O)NCc2ccco2)c2nc3ccccc3nc2n1CCc1ccc(F)cc1	–	–	–	–	58.3
COc1ccc(NC(=O)CN2CCc3ccccc3C2)c([N+](=O)[O-])c1	·	·	·	·	–
Cc1cccn2c(=O)c3cc(S(=O)(=O)c4ccccc4)c(=N)n(CC4CCCO4)c3nc12 (stereo not drawn)	81	–	–	–	158
Fc1ccc(C(CCNCc2ccccn2)c2ccc(Cl)cc2)cc1 (stereo not drawn)	·	·	·	·	–
Cn1c(C(=O)NCc2ccccn2)cc2c(=O)n3ccccc3nc21	97	–	–	–	–
N#Cc1c(N)n(-c2ccc(O)cc2)c2nc3ccccc3nc12	–	–	–	–	?
O=C(Nc1ccc(O)c2c(=O)cc(-c3ccccc3Cl)oc12)c1cccs1	–	–	–	–	–
Nc1nnc(-c2cc3c(ccc4ccccc43)oc2=O)s1	92	–	–	–	·
CCOc1ccc(NS(=O)(=O)c2ccc(-c3coc(C)n3)cc2)cc1	·	·	·	·	–
CCOC(=O)c1c(NC(=S)Nc2ccccc2)sc2c1CCN(CC)C2	152	61	–	–	62
CC1CN(c2sc(S(C)(=O)=O)nc2S(=O)(=O)c2ccc(Cl)cc2)CC(C)O1 (stereo not drawn)	·	·	·	·	16
CCOC(=O)c1cc2c(=O)n3cccc(C)c3nc2n(C)c1=N	–	–	148.2	–	·
N=c1c(S(=O)(=O)c2ccc(Cl)cc2)cc2c(=O)n3ccccc3nc2n1C1CCCC1	·	·	·	·	131.6
Fc1ccccc1N1CCN(CC2CCCCC2)CC1	·	·	·	·	–
CCCC1C2CN(C(C)C)CC=C2C(C#N)=C(N)C1(C#N)C#N (stereo not drawn)	–	–	–	–	89
CCC(=O)/C=C1/Sc2ccc(OC)cc2N1CC	–	·	–	–	–
O=c1cc(N2CCc3ccccc3C2)[nH]c(=O)n1-c1ccc(Br)cc1	–	–	–	–	124
COC(=O)/C(C#N)=C/c1c(N2CCN(c3ccccc3)CC2)nc2ccccn2c1=O	·	·	·	·	–
Cc1cccn2c(=O)c3cc(C#N)c(=N)n(CC4CCCO4)c3nc12 (stereo not drawn)	·	·	–	–	·
CCC(C(=O)NCCCN1CC(C)CC(C)C1)n1nc(C)c2sc3ccccc3c2c1=O (stereo not drawn)	·	·	·	·	–
O=C(CN1C(=O)c2ccccc2C1=O)Nc1cccc(S(=O)(=O)Nc2ccccc2Cl)c1	–	–	–	–	–
COc1ccc(C2c3sc(=O)[nH]c3SC3C4CCC(C4)C23)cc1 (stereo not drawn)	–	–	–	–	–
O=C(CSC1CS(=O)(=O)c2cc([N+](=O)[O-])ccc21)NNC(=O)c1ccc(Cl)cc1 (stereo not drawn)	–	–	–	–	–
Cc1cccn2c(=O)c3cc(C(=O)NC4CCCC4)c(=N)n(CCc4ccccc4)c3nc12	·	·	·	·	179
Cc1ccc(S(=O)(=O)/C(C#N)=C/c2c(N3CCN(C)CC3)nc3ccccn3c2=O)cc1	–	–	–	–	65
Cc1cc(O)c(CN(C)C)c2c1C(=O)/C(=C/c1ccco1)O2	·	·	·	·	–
Cc1cc(N2CCOCC2)nc(N)n1	–	–	–	–	–
CC(=O)c1ccc(NC(=S)N2CC(C)CC(C)C2)cc1 (stereo not drawn)	–	–	–	–	–

Screening results: PubChem BioAssay, several laboratories
